This is an account of results in ChEMBL document CHEMBL4513216, “Probing the Open Global Health Chemical Diversity Library for Multistage-Active Starting Points for Next-Generation Antimalarials” (ACS Infect Dis, 2020).

The data set is described as follows: Toxicity liver stage against HepG2, at 10uM. It is filed as cell-based. Also noted: test concentration 10 uM, cell line HepG2-A16-CD81EGFP. Conditions: human, HepG2-A16-CD81EGFP cells; read-out: INHIBITION
The gist of the method:
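Uninfected HepG2-A16-CD81EGFP cells, 3 × 10^3 per well, 1536-well, plated on prespotted compound at 10 μM final, parasite-free screening media added to match infected plates; puromycin 10 μM positive, DMSO 0.5% negative; run in parallel with 48 h PbLuc assay at 37 °C, 5% CO2; viability by CellTiter-Glo luminescence, normalized to controls.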

SMILES strings stand for the structures.

`c1ncc2c(n1)CN(Cc1nc(-c3ccsc3)no1)CC2`: the cytotoxicity at 10 µM was -4.77%.

With `CC(C)CS(=O)(=O)N1C[C@@H]2C[C@H](C(=O)NCc3ccccc3)[C@H](C1)O2`, the cytotoxicity at 10 µM came out at 8.24%.

Consider `CCN(CC)Cc1nc2c(o1)CN(C(=O)c1ccc3[nH]ccc3c1)C2`, for which the cytotoxicity at 10 µM was 7.07%.

In the case of `CC(C)(C)c1coc([C@@H]2COCCN2Cc2ccccc2)n1`, the cytotoxicity at 10 µM was found to be 2.72%.

Regarding `c1cc(CNCC2CNc3ccnn3C2)cc(Cn2cccn2)c1` (stereo not drawn), the cytotoxicity at 10 µM is -19%.

`CCc1nc(Cn2nc(COC)oc2=O)cs1`: the cytotoxicity at 10 µM was -43.4%.

Take `O=S(=O)(N1CCOCC1)N1CCCCC1CCn1cccn1` (stereo not drawn): the cytotoxicity at 10 µM is -0.302%.

As to `Cc1nnc(NC(=O)NCc2ccc(N3CCOCC3)nc2)s1`, the cytotoxicity at 10 µM is -6.21%.

Turning to `CCC1=N[C@@]2(CC[C@@H]3CN(S(=O)(=O)N(C)C)C[C@@H]32)C(=O)N1CC(C)C`, the cytotoxicity at 10 µM came out at 10.3%.

Take `CNS(=O)(=O)CCCN1CCCC1c1noc(C)n1` (stereo not drawn): the cytotoxicity at 10 µM was -4.38%.

Take `CN1CCC(Cc2nc(-c3cnccn3)n(C3CCS(=O)(=O)C3)n2)CC1` (stereo not drawn): the cytotoxicity at 10 µM is -2.64%.

On to `COc1ccc(C2=NOC(CC#N)C2)cc1` (stereo not drawn), for which the cytotoxicity at 10 µM worked out at 1.52%.

Consider `CCCC(=O)Nc1cnn(CC(=O)Nc2ccc(SC)cc2)c1`, for which the cytotoxicity at 10 µM is -8.81%.

Consider `Cc1cc(CN2CCC(C3CCN(CC(C)C)CC3)C2)[nH]n1` (stereo not drawn), for which the cytotoxicity at 10 µM is -8.71%.

Regarding `CC(C)N(CC(N)=O)Cc1csc(C(C)(C)C)n1`, the cytotoxicity at 10 µM was -5.13%.

As for `Cn1ncc2c(=O)[nH]c(CN3CCCC3c3ccccc3Cl)nc21` (stereo not drawn), the cytotoxicity at 10 µM is -4.8%.

Consider `Cc1ccnc(CNC(=O)C2CC(=O)N(CCN(C)C)C2)c1` (stereo not drawn), for which the cytotoxicity at 10 µM is -5.79%.

As to `COc1ccc(Cl)cc1CS(=O)(=O)Cc1cc(C)on1`, the cytotoxicity at 10 µM was found to be 6.06%.

For the molecule `Cc1ncncc1-c1ccnc(N(C)C)n1`, the cytotoxicity at 10 µM was -8.3%.

As for `c1coc(CN2CCc3onc(Cn4cccc4)c3C2)c1`, the cytotoxicity at 10 µM came out at 8.43%.

`Cc1nc(C)n(CC2CCCN2Cc2ncc(-c3ccccc3)o2)n1` (stereo not drawn): the cytotoxicity at 10 µM was -4.92%.

As to `CN(Cc1ccc(Cl)s1)C1CCCN(c2cccnn2)C1` (stereo not drawn), the cytotoxicity at 10 µM is -4.27%.

As to `Cc1cc(-c2nccn2CCN2CCCCC2CO)oc1C` (stereo not drawn), the cytotoxicity at 10 µM came out at 0.264%.

Regarding `Cc1cnc(CN2CCCC2c2noc(C3CC3)n2)cn1` (stereo not drawn), the cytotoxicity at 10 µM is -13.5%.

For `CCN(Cc1ccc2c(c1)OCCO2)C(=O)NC(C)Cn1ccnc1` (stereo not drawn), the cytotoxicity at 10 µM was -2.79%.

Consider `CC1COCCN1C(=O)c1ccc(=O)n(CCOc2ccccc2)n1` (stereo not drawn), for which the cytotoxicity at 10 µM is -13.5%.

On to `CSCC(=O)N1CCCC1c1noc(C2CC2)n1` (stereo not drawn), for which the cytotoxicity at 10 µM was 17%.

Turning to `Cc1cnccc1NC(=O)CCc1ccsc1`, the cytotoxicity at 10 µM is -3.51%.

With `COc1cccc(CNc2c(C)nn(C(C)C)c2C)c1`, the cytotoxicity at 10 µM was -46.9%.

Take `Cc1nn(C)c2nc(N(Cc3cnn(C)c3)C3CCCCC3)sc12`: the cytotoxicity at 10 µM is -1.24%.

With `COc1c(C(=O)N2CCNC(=O)C2)cnc2c1c(C)nn2C`, the cytotoxicity at 10 µM stood at 6.26%.

In the case of `O=C(C1CCOCC1)N1CCC2(CC1)CN(c1ccsc1)C(=O)CO2`, the cytotoxicity at 10 µM is -63.4%.

Take `CCc1cc(N[C@@H](CC(C)C)C(N)=O)n2nc(C)c(C)c2n1`: the cytotoxicity at 10 µM was 7.33%.

Regarding `CCCNc1cc(-c2c[nH]nc2C2CCN(C(=O)C3CCC3)C2)ccn1` (stereo not drawn), the cytotoxicity at 10 µM worked out at 82%.

Regarding `Cc1cc2c(cc1C)OC(C(=O)NCCNC(=O)C1CCCC1)C2` (stereo not drawn), the cytotoxicity at 10 µM is 7.71%.

Take `Cc1ncsc1C(=O)NCCn1nc2ccccn2c1=O`: the cytotoxicity at 10 µM stood at 0.00307%.

On to `CCc1nn(C)c(Cl)c1CN1CCN(c2ccc(C(N)=O)cn2)CC1`, for which the cytotoxicity at 10 µM was determined as 9.83%.

In the case of `Cc1nccn1CCN(C)c1cc(C(C)C)nc2ccnn12`, the cytotoxicity at 10 µM was -3.88%.

Consider `CSc1ccccc1CCC1CCS(=O)(=O)C1` (stereo not drawn), for which the cytotoxicity at 10 µM turned out to be 3.75%.

Take `Cc1cc(-c2ccc(=O)n(CCNC(=O)C3CCCCC3)n2)c(C)o1`: the cytotoxicity at 10 µM is -3.73%.

On to `Cc1nc(C(C)C)ncc1C(=O)N1CCc2c(nc(N(C)C)[nH]c2=O)C1`, for which the cytotoxicity at 10 µM is 14.3%.

Regarding `NC(=O)c1cc(C2CCCN(C(=O)CCc3cccs3)C2)n[nH]1` (stereo not drawn), the cytotoxicity at 10 µM turned out to be 2.33%.

With `N#Cc1ccc(C(=O)N(C2CC2)C2CC(=O)NC2=O)cc1` (stereo not drawn), the cytotoxicity at 10 µM was -4.64%.

Consider `CC(C)C(NC(=O)c1ccccc1)C(=O)N1CCC2(CC1)OCCO2` (stereo not drawn), for which the cytotoxicity at 10 µM came to 5.44%.

Consider `CC(C)C(=O)N1CCCC1C(=O)Nc1ccc(F)c(F)c1` (stereo not drawn), for which the cytotoxicity at 10 µM is -1.57%.

`CCCN(CC)C(=O)c1cc2c(c3ccccc3n2C)n1C(=O)N(C)C`: the cytotoxicity at 10 µM was -4.89%.

Consider `O=C(C1=CCCC1)N1CCO[C@H]2[C@@H](OCC3CC3)CC[C@@H]21`, for which the cytotoxicity at 10 µM was -5.66%.

As to `CC(C)c1nnc(NC(=O)N2CCN(C)CC2c2ccccc2)s1` (stereo not drawn), the cytotoxicity at 10 µM was -11.6%.

Consider `Cn1nc2c(cc1=O)CN(c1nc3ccccc3s1)CC2`, for which the cytotoxicity at 10 µM came out at 2.89%.

For `COc1cnc(CSc2nnc(C)s2)cc1OCC(=O)NC(C)(C)C`, the cytotoxicity at 10 µM was 9.82%.

Regarding `CC(C)c1nc(C2CCCN2C(=O)c2cnns2)no1` (stereo not drawn), the cytotoxicity at 10 µM was -6.8%.

Turning to `C=C(C)CN1CCN(Cc2cnc(OC)nc2)CC1`, the cytotoxicity at 10 µM is 5.16%.

With `COc1cc(OC)cc(C(=O)N2CCOCC2c2[nH]ncc2C)c1` (stereo not drawn), the cytotoxicity at 10 µM is 7.83%.

Turning to `COc1ccsc1C(=O)N1CCCN(Cc2cscn2)CC1`, the cytotoxicity at 10 µM was -9.12%.

On to `Cc1cc(C)n(CC2CCCN2CCC(=O)Nc2cc(C)on2)n1` (stereo not drawn), for which the cytotoxicity at 10 µM turned out to be 1.44%.

For `CC(=O)N1CCC(c2cncc(N3CCCC(O)C3)n2)CC1` (stereo not drawn), the cytotoxicity at 10 µM was -1.47%.

For `COc1ccc(CN)c(OC(F)F)c1`, the cytotoxicity at 10 µM was -41.7%.

On to `O=C(c1ccc[nH]1)N1CCn2cc(Cn3cccn3)nc2C1`, for which the cytotoxicity at 10 µM was -81.9%.

For `CC(C)C(NC(=O)c1ccc(Cl)cc1Cl)C(=O)Nc1cnn(C)c1` (stereo not drawn), the cytotoxicity at 10 µM was -2.65%.

Take `c1cc(CNCC2OCCc3cn(CC4CCOCC4)nc32)ccn1` (stereo not drawn): the cytotoxicity at 10 µM was determined as 3.68%.

For `CS(=O)(=O)N1CCCCCC1C1CCN(c2ncccn2)CC1` (stereo not drawn), the cytotoxicity at 10 µM was -7.98%.

Take `Cc1ccc(CC(=O)NCC(O)c2cc(Cl)cc(Cl)c2)cn1` (stereo not drawn): the cytotoxicity at 10 µM is -3.69%.

Regarding `O=C(N1CCC(Oc2ccncc2)C1)C1(c2ccccc2F)CC1` (stereo not drawn), the cytotoxicity at 10 µM was -10.4%.

As for `CC(NCc1cccnc1)c1ccc(OCC(=O)NC2CC2)cc1` (stereo not drawn), the cytotoxicity at 10 µM is 2.36%.

For the molecule `CCOc1ncccc1NC(=O)N1CCCN(C(=O)OC)CC1`, the cytotoxicity at 10 µM was -9.86%.

As for `Cc1ccc(C(=O)CCC(=O)N2CCC(c3nncn3C)CC2)cc1`, the cytotoxicity at 10 µM was -9.86%.

As to `O=C(Nc1ccccc1N1CCOC1=O)N1CCc2sccc2C1`, the cytotoxicity at 10 µM was -5.55%.

Regarding `COc1cccc(CC(=O)N2CCCSCC2CN2CCCC2)c1` (stereo not drawn), the cytotoxicity at 10 µM is -1.42%.

As for `Cc1nn(C)c(C)c1C(C)NC(=O)Nc1cccnc1N1CCCC1` (stereo not drawn), the cytotoxicity at 10 µM is -6.88%.

For `CC(C)CN1CC(c2nc(C3CC3)n[nH]2)CC1=O` (stereo not drawn), the cytotoxicity at 10 µM was -1.64%.

For `Cc1noc2nc(C3CCN(Cc4ccncc4)CC3)cc(C(F)F)c12`, the cytotoxicity at 10 µM is 6.54%.

In the case of `CNc1oc(-c2ccc(S(=O)(=O)N(C)C)o2)nc1C#N`, the cytotoxicity at 10 µM is -5.96%.

Consider `CC(C)c1nnc2n1CCN(Cc1cc(Cl)c3c(c1)OCO3)C2`, for which the cytotoxicity at 10 µM was determined as 0.0723%.

For `COc1cc(CN2C[C@@H]3CNC(=O)[C@H](C)[C@@H]3C2)cc(OC)c1`, the cytotoxicity at 10 µM came out at 0.405%.

With `CCc1nnc2n1CCN(C(=O)c1cnc(-c3cccs3)s1)C2`, the cytotoxicity at 10 µM is -3.28%.

In the case of `c1cncc(-c2nnc([C@H]3CCN(CC4CC4)C3)o2)c1`, the cytotoxicity at 10 µM came out at 9.06%.

`Cc1noc(C)c1C(=O)N1CCCN(Cc2nccn2C(C)C)CC1`: the cytotoxicity at 10 µM was -3.92%.

Take `CCOC(=O)N1CCC(OC)c2ccccc2N(C)C(=O)C1` (stereo not drawn): the cytotoxicity at 10 µM is 7.58%.

Regarding `CC(C)CCCC1CN(C(=O)c2cnc[nH]2)CCO1` (stereo not drawn), the cytotoxicity at 10 µM amounted to 2.83%.

On to `COCC1c2c(cnn2C)CCN1C(=O)c1cccn1C` (stereo not drawn), for which the cytotoxicity at 10 µM was -94.1%.

Regarding `O=C(CC1CC1)N1CCC2(COCc3cnc(-c4cccnc4)nc32)C1` (stereo not drawn), the cytotoxicity at 10 µM was -106%.

Take `CN(C)C(=O)COC[C@@H]1CC[C@H]2[C@H](CCN2c2ccccn2)O1`: the cytotoxicity at 10 µM worked out at 10%.

For `CC(C)NC(=O)CC1CC2(CCN(S(C)(=O)=O)CC2)c2ccccc21` (stereo not drawn), the cytotoxicity at 10 µM is -2.48%.

For the molecule `CNc1nccnc1C1CCN(C(C)C)CC1`, the cytotoxicity at 10 µM was -25.2%.

For `COc1ccc(-n2cc3[nH][nH]c(=O)n3c2=O)cc1`, the cytotoxicity at 10 µM came out at 10.3%.

Regarding `Cc1noc(C)c1CC(=O)N1CCCC(n2ccnc2C)C1` (stereo not drawn), the cytotoxicity at 10 µM is -4.49%.

Take `CCN1CCC(CC(=O)NCC(O)c2cccc(OC)c2)CC1` (stereo not drawn): the cytotoxicity at 10 µM is -6.87%.

As to `CC(CNC(=O)c1ccncc1F)Oc1ccc(F)cc1` (stereo not drawn), the cytotoxicity at 10 µM was 0.0383%.

For the molecule `Cc1cccnc1N1CCC(c2nccn2Cc2cscn2)CC1`, the cytotoxicity at 10 µM is -0.65%.

In the case of `O=C(c1cc2c(s1)CCC2)N1CCC(c2cnccn2)CC1`, the cytotoxicity at 10 µM is -2.34%.

As for `COc1ccc(OCc2nccc(-c3cc(C(=O)O)ccn3)n2)cc1`, the cytotoxicity at 10 µM was -4.81%.

As for `COc1ccc(C2CCCN2S(=O)(=O)c2cc(F)ccc2F)cc1` (stereo not drawn), the cytotoxicity at 10 µM stood at 0.585%.

Consider `Cc1ccc2nc(CN(Cc3ccc(C)o3)C(C)C)cc(=O)n2c1`, for which the cytotoxicity at 10 µM is 5.6%.

As for `O=C(c1ccc2c(c1)COC2)N1CCCC(n2cncn2)C1` (stereo not drawn), the cytotoxicity at 10 µM is -20.6%.

As to `C/C(NC(=O)c1cccs1)=C1\C(=O)C[C@@H]2[C@H]1C2(C)C`, the cytotoxicity at 10 µM was -1.18%.

As for `CN(Cc1n[nH]c(=O)n1Cc1ccco1)S(C)(=O)=O`, the cytotoxicity at 10 µM is -1.25%.

On to `COc1ccc(CNC2CCN(c3ccccc3)C2)cc1O` (stereo not drawn), for which the cytotoxicity at 10 µM turned out to be 8.63%.

Turning to `Cc1nc2ccccc2nc1CN1CCOC(Cn2cccn2)C1` (stereo not drawn), the cytotoxicity at 10 µM came to 1.1%.
